Common to all, as to assay type: functional, cell-based
The test system of assay [1] is RAW264.7. Nature of the assay: Inhibition of LPS-induced IL-1beta production in mouse RAW264.7 cells after 24 hrs by ELISA. The settings on record: RAW264.7, 24 h. The essentials: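 RAW 264.7 cells at 2 × 10^6 cells/mL stimulated with 1 μg/mL LPS in presence or absence of compound, 37 °C, 24 h. IL-1β in culture medium quantified by commercial ELISA kit. Remaining-cell viability checked by colorimetric cell counting kit. IC50 as mean of triplicate experiments.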
(ELISA stands for enzyme-linked immunosorbent assay.)

Assay [2] has as its system RAW264.7. Nature of the assay: Inhibition of LPS-induced NO production in mouse RAW264.7 cells after 24 hrs by Griess reagent based assay. The settings on record: RAW264.7, 24 h. In short, it runs like this: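 RAW 264.7 cells seeded at 2 × 10^6 cells/mL, stimulated with 1 μg/mL LPS with or without compound, 37 °C for 24 h. Supernatant nitrite measured as NO indicator: Griess reagent, room temperature 10 min, absorbance 550 nm against sodium nitrite standard curve. Viability of remaining cells by colorimetric cell counting kit. IC50 as mean of triplicate experiments.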
On the technique in general: Griess reagent forms a coloured azo dye with nitrite.

In assay [3] the test system is RAW264.7. Nature of the assay: Inhibition of LPS-induced IL-1beta gene expression in mouse RAW264.7 cells at 12.5 to 50 uM after 24 hrs by RT-PCR method. In short, it runs like this:
(§1)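 Total RNA isolated with TRIZOL; single-stranded cDNA made from 2 μg total RNA, then PCR for iNOS or IL-1β transcripts. Products run on 1% agarose gels, stained with 5 μg/mL ethidium bromide. Cells LPS-stimulated, compound tested across doses.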

The subject of assay [4] is RAW264.7. Nature of the assay: Inhibition of LPS-induced iNOS gene expression in mouse RAW264.7 cells at 12.5 to 50 uM after 24 hrs by RT-PCR method. The essentials: as §1

Consider `C=CCc1ccc(O)c(-c2cc(CC=C)ccc2O)c1` [MAGNOLOL], for which the 50% inhibitory concentration (IC50) in the assay on RAW264.7 [1] was found to be 38.9 µM; in the assay with RAW264.7 [2], 35.4 µM.

For the compound `CC1(C)C[C@H](O)C[C@@]2(C)OC(=O)C=C12` [LOLIOLIDE], the IC50 with RAW264.7 [1] and in the assay on RAW264.7 [2] was greater than 50 µM throughout.

`COc1cn2c(=O)ccc(O)c2cn1`: the 50% inhibitory concentration (IC50) with RAW264.7 [1] and in the assay with RAW264.7 [2] was greater than 50 µM in each case.

`COc1ccc2c(c1)c(CC(=O)O)c(C)n2C(=O)c1ccc(Cl)cc1` [INDOMETHACIN]: the values for the IC50 with RAW264.7 [1] and with RAW264.7 [2] were 18.7 µM and 15.8 µM, respectively.

As to `CC(C)=CCc1c(O)cc(O)c2c(=O)cc(-c3cc(O)c4c(c3)C=CC(C)(C)O4)oc12`, the half-inhibitory concentration (IC50) in the assay with RAW264.7 [1] and in the assay on RAW264.7 [2] was greater than 50 µM throughout.

With `COc1c(O)cc(-c2cc(=O)c3c(O)cc(O)c(CC=C(C)C)c3o2)cc1CC=C(C)C`, the inhibition entry with RAW264.7 [3] and in the assay on RAW264.7 [4] was “Dose-dependent effect” throughout. Further, the IC50 in the assay on RAW264.7 [1] came to 8.8 µM; with RAW264.7 [2], 16.8 µM.

On to `COc1cc([C@H]2OC[C@H]3[C@@H]2CO[C@H]3c2ccc(O)c(OC)c2)ccc1O` [PINORESINOL], for which the figures for the IC50 in the assay with RAW264.7 [1] and with RAW264.7 [2] were greater than 50 µM and 39.5 µM, respectively.

In the case of `COc1ccc(Oc2cc(=O)c3cc(O)c(CC=C(C)C)c(O)c3o2)cc1`, the 50% inhibitory concentration (IC50) came to 28.9 µM with RAW264.7 [1] and 27.5 µM in the assay with RAW264.7 [2].

As for `CC1(C)C=Cc2c(cc(O)c3c(=O)cc(Oc4ccc(O)cc4)oc23)O1`, the half-maximal inhibitory concentration (IC50) in the assay with RAW264.7 [1] and with RAW264.7 [2] was greater than 50 µM each time.

As to `COc1cc([C@@H]2OC[C@@H]3[C@H]2CO[C@H]3c2cc(OC)c(O)c(OC)c2)cc(OC)c1O`, the IC50 in the assay with RAW264.7 [1] was greater than 50 µM; in the assay on RAW264.7 [2], 45.6 µM.

For the compound `COc1cc2ccc3cc(OC)c(OC)c(OC)c3c2cc1OC`, the IC50 with RAW264.7 [1] was greater than 50 µM; with RAW264.7 [2], 49.3 µM.

On to `CC1(C)C[C@@H](O)C[C@@]2(C)OC(=O)C=C12` [(+)-EPILOLIOLIDE], for which the concentration for half-maximal inhibition (IC50) in the assay with RAW264.7 [1] and in the assay on RAW264.7 [2] was greater than 50 µM each time.

As for `COc1cc(C[C@@]2(O)CO[C@H](c3ccc(O)c(OC)c3)[C@H]2COC(C)=O)ccc1O`, the IC50 with RAW264.7 [1] and in the assay with RAW264.7 [2] was greater than 50 µM each time.

For the compound `CC(=O)/C=C/[C@@]1(O)C(C)=CC(=O)CC1(C)C`, the IC50 with RAW264.7 [1] is greater than 50 µM; in the assay on RAW264.7 [2] it was 38.5 µM.

For the compound `CC(C)=CCc1cc(-c2cc(=O)c3c(O)cc(O)c(CC=C(C)C)c3o2)ccc1O`, the inhibition entry in the assay with RAW264.7 [3] and in the assay on RAW264.7 [4] was “Dose-dependent effect” in each case. Moreover, the values for the concentration for half-maximal inhibition (IC50) with RAW264.7 [1] and in the assay on RAW264.7 [2] were 8.6 µM and 19.7 µM, respectively.

In the assay on RAW264.7 [2], `N=C(N)NN` [PIMAGEDINE] gave an IC50 of 21.4 µM.

As for `COc1cc2c(cc1OC)-c1c(cc(OC)c(OC)c1OC)CC2`, the IC50 in the assay with RAW264.7 [1] and with RAW264.7 [2] was greater than 50 µM throughout.

As a reminder, the IC50 is the concentration needed to halve the response being measured. Read a high IC50 as weaker potency.

The record behind these values is ChEMBL document CHEMBL3351807, “2-Phenoxychromones and prenylflavonoids from Epimedium koreanum and their inhibitory effects on LPS-induced nitric oxide and interleukin-1β production” (J Nat Prod, 2014).
